Measured values reported in the M2OR odorant receptor database.

What follows are compounds tested against T1, UniProt Q8VGX5. Conditions: stereoisomer not certain.
T1 sequence (whole entry): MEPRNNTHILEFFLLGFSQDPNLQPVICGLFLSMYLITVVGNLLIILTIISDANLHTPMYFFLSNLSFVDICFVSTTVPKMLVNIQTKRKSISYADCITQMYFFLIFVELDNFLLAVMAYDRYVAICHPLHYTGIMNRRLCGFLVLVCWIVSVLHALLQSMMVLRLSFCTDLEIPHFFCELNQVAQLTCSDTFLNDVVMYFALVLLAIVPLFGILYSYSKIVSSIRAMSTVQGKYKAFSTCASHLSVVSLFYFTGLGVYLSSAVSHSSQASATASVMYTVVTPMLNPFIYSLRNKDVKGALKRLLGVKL
Outline: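 Each receptor–molecule pair is labelled responsive or non-responsive (inactive) according to whether the original authors judged the measured signal statistically different from baseline. The data were taken from the main text and supplementary material of published papers and checked for typos and inconsistencies. Assay methods differed by source, with transient luciferase assays in mammalian cell lines being common.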
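Further: active if original authors judged signal statistically different from baseline.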

| Structure (SMILES) | odorant receptor agonist call |
| --- | --- |
| O=C([O-])CCCCCCC(=O)[O-].[H+].[H+] | inactive |
| CCSCC | inactive |
| CC(C)=C1CCC(C)CC1=O (configuration not stated) | active |
| C=CC(=O)CCCCC | inactive |
| CCCCCCCCOC=O | inactive |
| CC(CC=O)CCCC(C)(C)O (configuration not stated) | inactive |
| CC(=O)OCc1ccc2c(c1)OCO2 | inactive |
| CCCCCCC(C=O)=Cc1ccccc1 | inactive |
| COC(OC)c1ccccc1 | inactive |
| CCCCCCCCC=CC=O | inactive |
| CC=CC(=O)C1=C(C)CCCC1(C)C | active |
| CCCC(C)C(=O)OCC (configuration not stated) | inactive |
| CCOC(=O)CC(C)C | inactive |
| CCCCCC=CCCC=O | inactive |
| CCc1ccccc1O | inactive |
| O=C(O)CCCCCBr | inactive |

| Structure (SMILES) | odorant receptor agonist call |
| --- | --- |
| OCC=Cc1ccccc1 | inactive |
| Cc1occc1SSc1ccoc1C | inactive |
| Cc1ccc(C(C)C)c(O)c1 | inactive |
| Cc1ccc(OC(=O)C(C)C)cc1 | inactive |
| OCCCCCCCCCO | inactive |
| CCCO | inactive |
| CCCCCC(C=O)=Cc1ccccc1 | inactive |
| C=C1C2CCC(C2)C1(C)C (configuration not stated) | inactive |
| CCSSCC | inactive |
| CCC=CCCC=CC=O | inactive |
| COc1ccccc1 | inactive |
| CCCCCC(=Cc1ccccc1)C(OC)OC | inactive |
| CSSSC | inactive |
| CC=C(C)C=O | inactive |
| Cc1c(C)c(C)c(C=O)c(C)c1C | inactive |
| CCCCCCC(=O)OCCCC | inactive |
